The list is not random: actives were taken first. Their share in the collection is about 2.5%.
SENP6 inh: SENP6 protease inhibition; Recombinant SENP6 catalytic domain, aminoluciferin luminescence; inhibition, % at 10 µM; 330,000 tested, 1.8% active;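 active = inhibition above about 50% at the single tested dose, limit read from the data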
Target sequence (Q9GZR1 628-1112 limits assumed): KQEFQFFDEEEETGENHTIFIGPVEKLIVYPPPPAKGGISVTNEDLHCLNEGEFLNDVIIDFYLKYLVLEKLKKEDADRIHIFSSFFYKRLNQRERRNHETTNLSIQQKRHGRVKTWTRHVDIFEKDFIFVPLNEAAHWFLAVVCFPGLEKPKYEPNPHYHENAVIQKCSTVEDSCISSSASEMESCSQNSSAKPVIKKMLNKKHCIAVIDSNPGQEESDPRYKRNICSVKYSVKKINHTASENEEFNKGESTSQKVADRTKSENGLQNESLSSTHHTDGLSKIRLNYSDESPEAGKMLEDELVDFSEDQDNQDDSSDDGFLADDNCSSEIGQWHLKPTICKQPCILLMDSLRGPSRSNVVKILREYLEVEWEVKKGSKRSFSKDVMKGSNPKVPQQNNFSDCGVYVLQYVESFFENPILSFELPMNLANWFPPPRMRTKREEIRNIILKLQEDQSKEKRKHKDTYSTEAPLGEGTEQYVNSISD
SENP8 block-1: inhibitors of human SENP8 protease. 330,000 tested, 1.2% active. AID 2540. inhibition, % at 10 µM. Q96LD8. purified SENP8, Z-RLRGG-aminoluciferin cleavage, luminescence; in the data active = inhibition above about 50%
SENP7 block: SENP7 protease inhibition; Q9BQF6; recombinant SENP7, Z-RLRGG-aminoluciferin luminescence, 40 min; inhibition, % at 5 µM; 330,000 tested, 1.5% active;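 active = inhibition above about 50% at the single test dose, limit read from the data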
SENP1 FRET inh: blocks the human SENP1 SUMO protease catalytic domain; Q9P0U3; recombinant SENP1 catalytic domain, CyPet-SUMO1-YPet FRET cleavage; inhibition, % at 10 µM; 360,000 tested, 0.21% active;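 active = inhibition at least 30% at 10 µM, raw YFP signal under a set limit, fluorescence ratio 0.5 to 1.5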
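Test system: recombinant human SENP1 catalytic domain, His6-tagged / Medium: pH 8 Tris buffer with EDTA, NaCl, BME, BSA, NP40, catalase / Also added: SUMO1 FRET substrate flanked by Cypet and Ypet, 25 nM / Times: 50 min reaction at room temperature / Signal: FRET, CFP and YFP emission / Control set: no-enzyme low control and enzyme-plus-DMSO high control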
SENP8 block-2: inhibitors of human SENP8 protease; Q96LD8; recombinant SENP8, Nedd8 substrate fluorescence; inhibition, % at 20 µM; 360,000 tested, 0.64% active; in the data active = inhibition mostly above about 40%, no sharp cut-off; inactive = mostly below about 27%
SENP8 conf-1: human SENP8 inhibition, confirmed; Recombinant SENP8, Z-RLRGG-aminoluciferin luminescence, 60 min; inhibition, % at 12.5 µM; shares compounds with SENP7 block; 6,200 tested, 40% active;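 active = mean inhibition across replicates above about 50%, limit read from the data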
SENP6 confirm: human SENP6 inhibition, confirmed; shares compounds with SENP7 block; 6,200 tested, 58% active; recombinant SENP6, Z-RLRGG-aminoluciferin luminescence; inhibition, % at 12.5 µM
SENP7 conf: confirmation of human SENP7 protease inhibitors; 6,200 tested, 69% active; inhibition, % at 12.5 µM; recombinant SENP7, Z-RLRGG-aminoluciferin luminescence, 40 min; shares compounds with SENP7 block
Casp3 select: selectivity test for SENP inhibitors: human caspase-3 inhibition; shares compounds with SENP7 block; purified caspase-3, Z-DEVD-aminoluciferin luminescence, 60 min; inhibition, % at 12.5 µM; 6,200 tested, 60% active; AID 488918;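 active = mean inhibition above about 50%, limit read from the data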
Target sequence (P42574 28-227 limits assumed): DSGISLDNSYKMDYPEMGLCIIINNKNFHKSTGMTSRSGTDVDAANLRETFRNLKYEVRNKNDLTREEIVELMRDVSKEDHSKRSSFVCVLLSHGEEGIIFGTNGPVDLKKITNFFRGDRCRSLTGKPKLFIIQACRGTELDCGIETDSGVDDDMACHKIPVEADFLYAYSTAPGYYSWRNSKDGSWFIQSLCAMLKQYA
SENP luc ctr: luminescence interference (SENP counter-screen); shares compounds with SENP7 block; Pre-incubated SENP8/Z-RLRGG-aminoluciferin, luciferase luminescence interference; inhibition, % at 12.5 µM; 6,200 tested, 39% active; AID 488919;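 active = mean inhibition above about 50% when retested at one dose, limit read from the data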
SENP8 conf-2: confirmation of human SENP8 protease inhibitors. 1,400 tested, 15% active. inhibition, % at 25 µM. shares compounds with SENP8 block-2. purified SENP8, Nedd8-AMC/pro-Nedd8 cleavage fluorescence, 30 min; in the data active = inhibition mostly above about 39%, no sharp cut-off; inactive = mostly below about 34%
Of the large screens only hits and unclear results are named; the others gave an inactive call (follow-up assays come after a bar, where shown).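 Rule for the calls, unless noted: active = mean inhibition above about 50% in the one-dose retest (limit read from the data); inactive = the rest.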

COc1ccc(NS(=O)(=O)c2cc3c4c(c2)CCN4C(=O)CC3)c(OC)c1	none
Nc1ccc(N2CCCCC2)c2nonc12	SENP6 inh 90, SENP8 block-1 58, SENP8 block-2 80 | SENP8 conf-1 inactive | SENP6 confirm 56 | SENP7 conf inactive | Casp3 select inactive | SENP luc ctr inactive | SENP8 conf-2 70
N#CCCN(Cc1ccccc1)C(C(=O)NC1CCCCC1)c1ccnc2ccccc12 (centres undefined)	none (no result: SENP6 inh, SENP8 block-1, SENP7 block)
NC(=O)c1c(NC(=O)c2ccc([N+](=O)[O-])o2)sc2c1CCCC2	none
CC1=NN(c2ccc(F)cc2)C(=O)C1C(c1cccc(O)c1)c1c(C)[nH]n(-c2ccc(F)cc2)c1=O (centres undefined)	SENP7 block 58, SENP8 block-2 90 | SENP8 conf-1 inactive | SENP6 confirm inactive | SENP7 conf inactive | Casp3 select inactive | SENP luc ctr inactive | SENP8 conf-2 52
O=C(COc1ccccc1Cl)Nc1cccc(S(=O)(=O)NC2=NCCCCC2)c1	none
Cc1ccc(NC(=O)CCC(=O)c2cccs2)nc1	none
CN(C)c1ccc(NC(=O)Oc2ccccc2)cc1	SENP6 inh 75, SENP8 block-2 44 | SENP8 conf-1 64 | SENP6 confirm 61 | SENP7 conf 85 | Casp3 select 81 | SENP luc ctr inactive | SENP8 conf-2 inactive
O=C(CCC(=O)N1CCc2ccccc2C1)N1CCN(S(=O)(=O)c2ccccc2)CC1	SENP8 block-2 42.9 | SENP8 conf-2 63.6
c1ccc(-c2nn3c(-c4ccccc4)nnc3s2)cc1	none
Cc1cc(C)cc(N=Cc2ccc([N+](=O)[O-])s2)c1	SENP6 inh 57, SENP8 block-2 75 | SENP8 conf-1 inactive | SENP6 confirm inactive | SENP7 conf inactive | Casp3 select inactive | SENP luc ctr inactive | SENP8 conf-2 83
O=[N+]([O-])c1ccc(C=CC=Cc2ccccc2)cc1	none (no result: SENP6 inh, SENP8 block-1, SENP7 block)
Oc1cc(NCCN2CCOCC2)cc2cccnc12	SENP6 inh 74, SENP8 block-1 61, SENP7 block 64, SENP8 block-2 64 | SENP8 conf-1 inactive | SENP6 confirm 76 | SENP7 conf inactive | Casp3 select 95 | SENP luc ctr inactive | SENP8 conf-2 91
COC(=O)c1[nH]c(=O)c2ccccc2c1O	SENP6 inh 64, SENP8 block-1 52, SENP8 block-2 41 | SENP8 conf-1 inactive | SENP6 confirm inactive | SENP7 conf inactive | Casp3 select inactive | SENP luc ctr inactive | SENP8 conf-2 inactive
O=C1/C(=C/c2cccnc2)CC/C1=C\c1cccnc1	none
O=C(Nc1ccc(-n2cnnn2)cc1)c1cn2ccccc2n1	none
COC(=O)CNC(=O)c1ccccc1	SENP8 block-2 50.8 | SENP8 conf-2 inactive
Nc1scc2c(C(=O)N/N=C/c3ccc(Cl)cc3)nn(-c3ccccc3)c(=O)c12	SENP6 inh 50, SENP8 block-2 69 | SENP8 conf-1 inactive | SENP6 confirm inactive | SENP7 conf inactive | Casp3 select inactive | SENP luc ctr inactive | SENP8 conf-2 86
COc1ccc(CC(=O)Nc2ccc(-c3cn4ccccc4n3)cc2)cc1	none
NC(=O)c1ccsc1NC(=O)C1CCCN1S(=O)(=O)c1ccc(Cl)cc1 (centres undefined)	none
O=C(N/N=C1\C/C(=N\NC(=O)c2ccncc2)c2ccccc21)c1ccncc1	SENP6 inh 85, SENP8 block-1 64, SENP8 block-2 98 | SENP8 conf-1 inactive | SENP6 confirm inactive | SENP7 conf inactive | Casp3 select inactive | SENP luc ctr inactive | SENP8 conf-2 95
CCCn1c(SCC(=O)Nc2ccccc2C(=O)NC2CC2)n[nH]c1=O	none
C[n+]1cccc2c(Br)ccc([O-])c21	SENP6 inh 95, SENP8 block-1 93, SENP7 block 87, SENP8 block-2 117 | SENP8 conf-1 inactive | SENP6 confirm inactive | SENP7 conf inactive | Casp3 select inactive | SENP luc ctr inactive | SENP8 conf-2 69
COc1ccc(NC(=O)CSc2nc3c(c(-c4cccs4)c2C#N)CN(C)CC3)cc1OC	SENP6 inh 68, SENP8 block-2 52 | SENP8 conf-1 inactive | SENP6 confirm inactive | SENP7 conf inactive | Casp3 select inactive | SENP luc ctr inactive | SENP8 conf-2 inactive
CC(C)=CCc1cc([C@@H]2COc3c(ccc4c3C=CC(C)(C)O4)C2)c(O)cc1O	SENP8 block-2 48.0 | SENP8 conf-2 inactive
Cc1nn(-c2cccc(Cl)c2)c2nc(-c3ccncc3)cc(C(=O)N3CCOCC3)c12	none
COc1cc(C(=O)c2nccc3cc(OC)c(OC)cc23)c([N+](=O)[O-])cc1OC	SENP6 inh 95, SENP8 block-1 84, SENP7 block 90, SENP1 FRET inh 39, SENP8 block-2 106 | SENP8 conf-1 inactive | SENP6 confirm 56 | SENP7 conf inactive | Casp3 select inactive | SENP luc ctr inactive | SENP8 conf-2 80
COc1ccc2c(c1)Cc1sc(NC(C)=O)nc1-2	SENP6 inh 81, SENP8 block-1 73, SENP7 block 62, SENP8 block-2 67 | SENP8 conf-1 inactive | SENP6 confirm 52 | SENP7 conf 76 | Casp3 select 54 | SENP luc ctr inactive | SENP8 conf-2 66
CN(CC(=O)Nc1ccc(Cl)cc1F)C1=NS(=O)(=O)c2ccccc21	none
CCOC(=O)/C(C#N)=C1/C=Cc2ccccc2N1CC	SENP8 block-2 40.6 | SENP8 conf-2 inactive
O=C1c2ccccc2C(=O)c2c(O)c(O)cc(O)c21	none
